In ChEMBL document CHEMBL1137788, “Potential neuroprotective drugs in cerebral ischemia: new saturated and polyunsaturated lipids coupled to hydrophilic moieties: synthesis and biological activity” (J Med Chem, 2009):
Calls of active or inactive are those of the source. The rule behind the calls is not given here.

How the values were obtained:
[1] = Cytotoxicity against mouse HT22 cells at 10 uM after 24 hrs by MTT assay; type: cell-based; settings: ht-22, 24 h
Outline: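 HT22 cells grown in DMEM with 10% FCS were seeded at 5 × 10³ cells per well. The medium was switched to DMEM with 7.5% dialyzed FCS and cells were exposed to 10 μM compound alone. Viability was read after 24 h by MTT (2.5 μg/mL, 4 h at 37 °C, solubilized in DMF/SDS pH 4.7) at 570 nm.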

HT-22 [2] = test: Neuroprotective effect against iodoacetic acid-induced ischemia in mouse HT22 cells assessed as cell survival at 1 to 10 uM treated simultaneously with iodoacetic acid for 2 hrs followed by incubation in fresh medium containing drug alone for 20 hrs measured after 4 hrs by MTT assay; type: functional
Outline: (§1)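 HT22 cells were seeded at 5 × 10³ per well and moved next day to DMEM with 7.5% dialyzed FCS. They were exposed to 20 μM iodoacetic acid plus graded compound doses for 2 h, then given fresh IAA-free medium containing compound for 20 h. MTT was added for 4 h at 37 °C and absorbance read at 570 nm.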

HT-22 [3] = test: Activation of ERK phosphorylation in mouse HT22 cells at 10 uM treated simultaneously with iodoacetic acid for 2 hrs followed by 2 hrs of recovery in presence of drug alone by immunoblot analysis; type: cell-based
Outline: (§2)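 HT22 cells, plated at the same density as for the death assays, were given 10 μM compound with or without 20 μM IAA for 2 h, then allowed 2 h of recovery with compound present. Cells were washed in PBS and lysed in SDS sample buffer with Na3VO4 and PMSF. Lysates were run on 10% gels and immunoblotted for phospho and total ERK, JNK, p38, c-Jun and MAPKAPK2.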

HT-22 [4] = test: Neuroprotective effect against iodoacetic acid-induced ischemia in mouse HT22 cells treated simultaneously with iodoacetic acid for 2 hrs followed by incubation in fresh medium containing drug alone for 20 hrs measured after 4 hrs by MTT assay; type: functional, cell-based; outline: as §1
HT-22 [5] = test: Neuroprotective effect against glutamate-induced neuronal cell death in mouse HT22 cells assessed as cell survival at 1 to 10 uM treated simultaneously with glutamate after 24 hrs by MTT assay; type: functional
Outline: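 Mouse HT22 hippocampal cells grown in DMEM/10% FCS, seeded 5 × 10³ cells/well. Next day medium changed to DMEM with 7.5% dialyzed FCS and cells given analogue doses together with 5 mM glutamate for 24 h. Medium then replaced with 2.5 μg/mL MTT for 4 h at 37 °C and solubilized in 50% DMF/20% SDS (pH 4.7). A570 read next day. Maximal % survival at best dose reported.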

Brain = test: Neuroprotective effect against glutamate-induced injury in rat brain slices at 10 uM treated 1 hr prior to and during glutamate challenge by 2, 3, 5-triphenyl tetrazolium chloride staining method; type: functional, tissue-based
Outline: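 Rat cortical slices were cultured with compound for 1 h before and during injury with 1 mM glutamate. Slice viability was assessed by TTC staining, n=6, mean ± SD.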

[6] = target: T1, MAP kinase p38 (Mus musculus) (UniProt P47811+O08911+Q9WUI1+Q9Z1B7); test: Inhibition of p38 MAPK activation in mouse HT22 cells at 10 uM treated simultaneously with iodoacetic acid for 2 hrs followed by 2 hrs of recovery in presence of drug alone by immunoblot analysis; type: cell-based; settings: HT-22; outline: as §2
HT-22 [7] = test: Inhibition of JNK activation in mouse HT22 cells assessed as c-jun phosphorylation at 10 uM treated simultaneously with iodoacetic acid for 2 hrs followed by 2 hrs of recovery in presence of drug alone by immunoblot analysis; type: cell-based; outline: as §2
HT-22 [8] = test: Inhibition of JNK activation in mouse HT22 cells at 10 uM treated simultaneously with iodoacetic acid for 2 hrs followed by 2 hrs of recovery in presence of drug alone by immunoblot analysis; type: cell-based; outline: as §2
[9] = target: T1, MAP kinase p38 (Mus musculus); test: Inhibition of p38 MAPK activation in mouse HT22 cells assessed as MAPKAPK2 phosphorylation at 10 uM treated simultaneously with iodoacetic acid for 2 hrs followed by 2 hrs of recovery in presence of drug alone by immunoblot analysis; type: cell-based; settings: HT-22; outline: as §2

SMILES | Activity [1] [%] | %max (HT-22 [2]) [%] | Activity (HT-22 [3]) | EC50 (HT-22 [4]) [µM] | %max (HT-22 [5]) [%] | Activity (Brain) | Activity [6] | Activity (HT-22 [7]) | Activity (HT-22 [8]) | Activity [9]
CCCCCCCCCCCCCCCCCC(=O)NCCCCCC(=O)OCC(O)C1OC(=O)C(OCc2ccccc2)=C1OCc1ccccc1 (stereo not drawn) | 48 | 68 | inactive | 2.5 | 19 | – | – | – | – | –
CCCCCCCCCCCCCCCCCC(=O)NC(CO)P(=O)(O)O (stereo not drawn) | 50 | 74 | inactive | 2.1 | 20 | – | – | – | – | –
CCCCC/C=C/C/C=C/CCCCCCCC(=O)NCCCCCC(=O)OCC(O)C1OC(=O)C(OCc2ccccc2)=C1OCc1ccccc1 (stereo not drawn) | 7 | 59 | inactive | 8.2 | 13 | – | – | – | – | –
CCOC(=O)C(CO)NC(=O)/C=C(C)/C=C/C1(O)C(C)=CC(=O)CC1(C)C (stereo not drawn) | 1 | 39 | inactive | 13.6 | 21 | – | – | – | – | –
CC(C)C1=CC2=CCC3[C@](C)(CCC[C@]3(C)C(=O)NC(CO)C(=O)O)[C@@H]2CC1 (stereo partly drawn) | 26 | 27 | inactive | – | 10 | – | – | – | – | –
CCCCC/C=C/C/C=C/CCCCCCCC(=O)NC(C(=O)OCC)c1nnn[nH]1 (stereo not drawn) | 4 | 41 | inactive | 11.3 | 8 | – | – | – | – | –
CCCCCCCCCCCCCCCCCC(=O)NC(CO)P(=O)(OC)OC (stereo not drawn) | 11 | 64 | inactive | 4.1 | 17 | – | – | – | – | –
CC1=C(/C=C/C(C)=C/C=C/C(C)=C/C(=O)NC(CO)C(=O)O)C(C)(C)CCC1 (stereo not drawn) | 20 | 63 | inactive | 4.1 | 16 | – | – | – | – | –
O=c1c(O)c(-c2ccc(O)c(O)c2)oc2cc(O)ccc12 [FISETIN] | 15 | 95 | inactive | 2.8 | – | – | – | – | – | –
CCCCCCCCCCCCCCCCCC(=O)NC(CO)C(=O)OCC (stereo not drawn) | 53 | 56 | inactive | 9.8 | 16 | – | – | – | – | –
CCOC(=O)C(CO)NC(=O)C=C(C)/C=C/C=C(C)/C=C/C1=C(C)CCCC1(C)C (stereo not drawn) | 15 | 45 | inactive | 11.6 | 14 | – | – | – | – | –
CCCCCCCCCCCCCCCCCC(=O)NC(CO)C(=O)O (stereo not drawn) | 28 | 65 | inactive | 3.2 | 16 | Active | – | – | – | –
CCCCCCCCCCCCCCCCCC(=O)NCCCCCC(=O)OCC(O)C1OC(=O)C(O)=C1O (stereo not drawn) | 40 | 92 | inactive | 1.8 | 65 | – | – | – | – | –
CCOC(=O)C(CO)NC(=O)[C@@]1(C)CCC[C@@]2(C)C1CC=C1C=C(C(C)C)CC[C@H]12 (stereo partly drawn) | 25 | 85 | inactive | 1.05 | 55 | – | Active | Active | Active | Active
CCCCC/C=C\C/C=C\CCCCCCCC(=O)NCCCCCC(=O)OCC(O)C1OC(=O)C(O)=C1O (stereo not drawn) | 19 | 55 | inactive | 6.4 | 32 | – | – | – | – | –
CC1=CC(=O)CC(C)(C)C1(O)/C=C/C(C)=C/C(=O)NC(CO)C(=O)O (stereo not drawn) | 40 | 70 | inactive | 2.7 | 14 | – | – | – | – | –
